Measurements as given in ChEMBL document CHEMBL3098047, “Design, synthesis and structure-activity relationships of substituted oxazole-benzamide antibacterial inhibitors of FtsZ” (Bioorg Med Chem Lett, 2014).
Converted amounts (≈) assume the structure as drawn.

Experiments:
Staphylococcus aureus [1] = test: Antibacterial activity against Staphylococcus aureus ATCC 29213 by broth microdilution method; type: functional
Procedure, shortened: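 Broth microdilution MIC per CLSI guidelines against S. aureus ATCC 29213; MIC in µg/mL.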

[2] = target: T1, Cell division protein FtsZ (Staphylococcus aureus) (UniProt P0A031); test: Inhibition of Staphylococcus aureus ATCC 29213 FtsZ-mediated cell division phenotype
T1 sequence (whole entry): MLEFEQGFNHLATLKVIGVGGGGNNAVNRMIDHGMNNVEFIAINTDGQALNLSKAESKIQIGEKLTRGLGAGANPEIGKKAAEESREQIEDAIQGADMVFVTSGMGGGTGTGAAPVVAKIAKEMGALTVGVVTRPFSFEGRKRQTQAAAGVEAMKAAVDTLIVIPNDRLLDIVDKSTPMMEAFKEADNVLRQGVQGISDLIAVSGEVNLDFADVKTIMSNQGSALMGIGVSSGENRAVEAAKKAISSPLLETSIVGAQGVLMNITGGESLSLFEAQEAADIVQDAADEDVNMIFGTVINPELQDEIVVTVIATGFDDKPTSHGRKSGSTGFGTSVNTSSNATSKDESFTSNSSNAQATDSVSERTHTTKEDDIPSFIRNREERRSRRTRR
Procedure, shortened: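 S. aureus ATCC 29213 cell division inhibition assay run alongside MIC testing; value is the lowest concentration at which an inhibition of cell division phenotype was seen (µg/mL).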

Staphylococcus aureus [3] = test: Antibacterial activity against Staphylococcus aureus harboring FtsZ G196A mutant by broth microdilution method; type: functional
Procedure, shortened: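 S. aureus ATCC 29213 derivative with G196A substitution in FtsZ; MIC by broth microdilution following CLSI guidelines; reported in µg/mL.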

[4] = Kinetic solubility of the compound in PBS buffer at pH 7.4 after 24 hrs by turbidimetric method; type: physicochemical; conditions: read-out: Kinetic_solubility
Procedure, shortened: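 Turbidimetric: doubling dilutions in DMSO diluted twenty-fold into PBS pH 7.4, equilibrated 24 h at room temperature, absorbance read at 620 nm. Value is highest concentration with no measurable precipitate.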

[5] = Half life in Balb/c mouse at 3 mg/kg, iv by LC-MS/MS analysis; type: ADME, organism-based; set-up: dose 3 mg/kg, route intravenous; conditions: in vivo
[6] = Chemical stability of the compound in PBS buffer assessed as compound remaining at 10 uM at pH 7.4 after 24 hrs by LC-MS/MS analysis; type: physicochemical; conditions: read-out: Stability
Procedure, shortened: (§1)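 Compound at 10 μM in PBS pH 7.4 or neat mouse plasma, 5% v/v DMSO final, incubated 24 h at 37 °C. Samples extracted with acetonitrile and centrifuged; supernatant analysed by LC-MS; reported as % remaining.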

[7] = Metabolic stability in mouse plasma assessed as compound remaining at 10 uM after 24 hrs by LC-MS/MS analysis; type: ADME, cell-free; conditions: read-out: Stability; procedure, shortened: as §1
[8] = Volume of distribution in Balb/c mouse at 3 mg/kg, iv by LC-MS/MS analysis; type: ADME, organism-based; set-up: dose 3 mg/kg, route intravenous; conditions: in vivo
[9] = Half life in CD-1 mouse hepatocytes at 10 uM by LC-MS/MS analysis; type: ADME, cell-based, Hepatocyte
Procedure, shortened: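 Cryopreserved CD-1 mouse hepatocytes (5×10^4 cells), compound 10 μM in duplicate, 0.5% v/v DMSO final; stopped with DMSO at seven time points up to 120 min. Acetonitrile extraction, centrifugation, LC-MS of supernatant; half-life in min.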

[10] = Initial plasma concentration in Balb/c mouse at 3 mg/kg, iv by LC-MS/MS analysis; type: ADME, organism-based; set-up: dose 3 mg/kg, route intravenous
[11] = Half life in mouse microsomes at 10 uM by LC-MS/MS analysis; type: ADME, Microsome
Procedure, shortened: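 Mouse microsomes at 1 mg/mL protein, compound 10 μM, 0.1% v/v DMSO final; started with 1 mM NADPH, stopped with DMSO at 0, 10, 30, 60 min. Acetonitrile extraction, centrifugation, LC-MS of supernatant; half-life in min.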

[12] = AUC in Balb/c mouse at 3 mg/kg, iv by LC-MS/MS analysis; type: ADME, organism-based; set-up: dose 3 mg/kg, route intravenous; conditions: plasma
[13] = Clearance in Balb/c mouse at 3 mg/kg, iv by LC-MS/MS analysis; type: ADME, organism-based; set-up: dose 3 mg/kg, route intravenous; conditions: in vivo

SMILES | MIC (Staphylococcus aureus [1]) [µg/mL] | MIC [2] [µg/mL] | MIC (Staphylococcus aureus [3]) [µg/mL] | further results
NC(=O)c1c(F)ccc(OCc2nc(-c3ccc(OC(F)(F)F)cc3)c(I)o2)c1F | 0.06 (≈ 0.111 µM) | 0.06 (≈ 0.111 µM) | > 64 | –
NC(=O)c1c(F)ccc(OCc2nc(-c3ccc(OC(F)(F)F)cc3)c(Cl)o2)c1F | 0.12 (≈ 0.267 µM) | 0.12 (≈ 0.267 µM) | 8 (≈ 17.8 µM) | –
CCOc1oc(COc2ccc(F)c(C(N)=O)c2F)nc1-c1ccc(Cl)cc1 | 0.06 (≈ 0.147 µM) | 0.03 (≈ 0.0734 µM) | > 64 | –
Cc1nnc(CC(Oc2ccc(F)c(C(N)=O)c2F)c2nc(-c3ccc(C(F)(F)F)cc3)c(Br)o2)o1 (racemic) | 8 (≈ 14 µM) | 16 (≈ 27.9 µM) | – | –
NC(=O)c1c(F)ccc(OC(COC(=O)NCCc2c[nH]cn2)c2nc(-c3ccc(C(F)(F)F)cc3)c(Br)o2)c1F (racemic) | – | – | – | solubility kinetic at 24 h [4]: 100 µg/mL (≈ 155 µM)
COc1ccc(-c2nc(COc3ccc(F)c(C(N)=O)c3F)oc2-c2cncs2)cc1 | 2 (≈ 4.51 µM) | 2 (≈ 4.51 µM) | – | –
C=CCc1oc(COc2ccc(F)c(C(N)=O)c2F)nc1-c1ccc(Cl)cc1 | 0.06 (≈ 0.148 µM) | 0.06 (≈ 0.148 µM) | > 64 | –
N#Cc1oc(COc2ccc(F)c(C(N)=O)c2F)nc1-c1ccc(C(F)(F)F)cc1 | 2 (≈ 4.72 µM) | 4 (≈ 9.45 µM) | > 64 | –
NC(=O)c1c(F)ccc(OC(COC(=O)NCC(=O)O)c2nc(-c3ccc(C(F)(F)F)cc3)c(Br)o2)c1F (racemic) | – | – | – | solubility kinetic at 24 h [4]: 800 µg/mL (≈ 1320 µM)
CCCc1oc(COc2ccc(F)c(C(N)=O)c2F)nc1-c1ccc(Cl)cc1 | 0.03 (≈ 0.0737 µM) | 0.015 (≈ 0.0369 µM) | – | half-life [5]: 0.417 h; remaining at 24 h, 10 µM [6]: 98%; remaining at 24 h, 10 µM [7]: 101%; Vd [8]: 5 L/kg; half-life at 10 µM [9]: 0.298 h; C0 [10]: 1200 ng/mL; half-life at 10 µM [11]: 1.14 h; AUC [12]: 400 ng·h/mL; clearance [13]: 137 mL/min/kg
COc1ccc(-c2nc(COc3ccc(F)c(C(N)=O)c3F)oc2C2CC2)cc1 | 0.12 (≈ 0.3 µM) | 0.12 (≈ 0.3 µM) | > 64 | –
CC(Oc1ccc(F)c(C(N)=O)c1F)c1nc(-c2ccc(OC(F)(F)F)cc2)c(Cl)o1 (racemic) | 0.12 (≈ 0.259 µM) | 0.25 (≈ 0.54 µM) | – | half-life [5]: 1.32 h; Vd [8]: 3.5 L/kg; C0 [10]: 2100 ng/mL; AUC [12]: 1600 ng·h/mL; clearance [13]: 31 mL/min/kg
NC(=O)c1c(F)ccc(OCc2nc(-c3ccc(Cl)cc3)c(CO)o2)c1F | 8 (≈ 20.3 µM) | 8 (≈ 20.3 µM) | > 64 | –
NC(=O)c1c(F)ccc(OC(COC(=O)CCC(=O)O)c2nc(-c3ccc(C(F)(F)F)cc3)c(Br)o2)c1F (racemic) | – | – | – | solubility kinetic at 24 h [4]: 200 µg/mL (≈ 329 µM)
COc1ccc(-c2coc(COc3ccc(F)c(C(N)=O)c3F)n2)cc1 | 2 (≈ 5.55 µM) | 2 (≈ 5.55 µM) | > 64 | –
CC(Oc1ccc(F)c(C(N)=O)c1F)c1nc(-c2ccc(C(F)(F)F)cc2)c(Br)o1 (racemic) | 0.06 (≈ 0.122 µM) | 0.06 (≈ 0.122 µM) | – | half-life [5]: 1.05 h; Vd [8]: 2 L/kg; C0 [10]: 2000 ng/mL; AUC [12]: 2200 ng·h/mL; clearance [13]: 22 mL/min/kg
CC(C)(Oc1ccc(F)c(C(N)=O)c1F)c1nc(-c2ccc(Cl)cc2)c(Br)o1 | > 64 | – | – | –
Cc1oc(COc2ccc(F)c(C(N)=O)c2F)nc1-c1ccc(Cl)cc1 | 0.5 (≈ 1.32 µM) | 0.5 (≈ 1.32 µM) | > 64 | –
NC(=O)c1c(F)ccc(OCc2nc3cc(Cl)cnc3s2)c1F | 1 (≈ 2.81 µM) | 0.5 (≈ 1.41 µM) | > 64 | –
NC(=O)c1c(F)ccc(O[C@H](CO)c2nc(-c3ccc(C(F)(F)F)cc3)c(Br)o2)c1F | 0.12 (≈ 0.237 µM) | 0.25 (≈ 0.493 µM) | 4 (≈ 7.89 µM) | –
CCC(Oc1ccc(F)c(C(N)=O)c1F)c1nc(-c2ccc(Cl)cc2)c(Br)o1 (racemic) | 2 (≈ 4.24 µM) | 1 (≈ 2.12 µM) | – | –
NC(=O)c1c(F)ccc(OCc2nc(-c3ccc(Cl)cc3)c([N+](=O)[O-])o2)c1F | > 64 | > 64 | > 64 | –
NC(=O)c1c(F)ccc(OC(COC(=O)Nc2nnn[nH]2)c2nc(-c3ccc(C(F)(F)F)cc3)c(Br)o2)c1F (racemic) | – | – | – | solubility kinetic at 24 h [4]: 800 µg/mL (≈ 1290 µM)
